T cruzi repl: blocks replication of Trypanosoma cruzi; hit rate 1.4% among 300,000; T. cruzi beta-gal in NIH3T3, luminescence, 90 h; inhibition, % (no concentration beside the values); AID 1885;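 active = mean inhibition across valid replicates above about 55%, limit read from the data; inconclusive = mean below that limit but half or more replicates reach it; inactive = mean below it, under half of replicates reach it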;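 also: signal also drops with host cell toxicity which is not excluded here; 0% = plate median of DMSO wells and 100% = zero luminescence signal; higher percent means less beta-gal luminescence so fewer parasites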
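Read-out: Parasite load inhibition, % | Test system: Mouse NIH/3T3 fibroblasts infected with β-gal-expressing T. cruzi Tulahuen C4 | Amount: 5,000 cells/well | Medium: DMEM, 2% fetal bovine serum | Signal: GalScreen β-gal luminescence, detergent lysis, 60 min | Timing: 3 h attach, ≥90 h co-culture | Also added: Tulahuen C4 trypomastigotes, 5000/well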
CHOP inhibitor: blocks CHOP induction under ER stress. hit rate 3.8% among 220,000. CHO-K1 CHOP-promoter luciferase, tunicamycin-induced, 15-18 h. inhibition, % at 10 µM;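 active = compounds that reduced the stress-induced luciferase reporter signal by more than about 70% of percent inhibition, limit read from the data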;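 also: 0% = tunicamycin plus vehicle and 100% = wells without tunicamycin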
Beta cell apopt: blocks beta cell apoptosis. protection from apoptosis, % (no concentration beside the values). hit rate 0.8% among 300,000. INS-1E cytokine-induced death, ATP luminescence, 48 h; percent of positive-control rescue, neutral wells zero;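 active = Every replicate reaches about 75%, or at least half do and their mean reaches it too, limit read from the data; inconclusive = At least half of replicates reach the limit but their mean does not; inactive = Under half of replicates reach the limit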;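 also: 0% = cytokine-treated negative control wells and 100% = positive control rescue; higher means more ATP so stronger rescue from cytokine killing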
PREPL inh: inhibits the human prolyl oligopeptidase-like enzyme; Q4J6C6; recombinant PREPL, fluorescence polarization activity-based probe; inhibition, % at 5.96 µM; hit rate 0.68% among 320,000; AID 2751; in the data active = inhibition above about 43%;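 also: 0% = enzyme with DMSO and 100% = wells lacking enzyme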
Target sequence (Q4J6C6 whole entry, looked up): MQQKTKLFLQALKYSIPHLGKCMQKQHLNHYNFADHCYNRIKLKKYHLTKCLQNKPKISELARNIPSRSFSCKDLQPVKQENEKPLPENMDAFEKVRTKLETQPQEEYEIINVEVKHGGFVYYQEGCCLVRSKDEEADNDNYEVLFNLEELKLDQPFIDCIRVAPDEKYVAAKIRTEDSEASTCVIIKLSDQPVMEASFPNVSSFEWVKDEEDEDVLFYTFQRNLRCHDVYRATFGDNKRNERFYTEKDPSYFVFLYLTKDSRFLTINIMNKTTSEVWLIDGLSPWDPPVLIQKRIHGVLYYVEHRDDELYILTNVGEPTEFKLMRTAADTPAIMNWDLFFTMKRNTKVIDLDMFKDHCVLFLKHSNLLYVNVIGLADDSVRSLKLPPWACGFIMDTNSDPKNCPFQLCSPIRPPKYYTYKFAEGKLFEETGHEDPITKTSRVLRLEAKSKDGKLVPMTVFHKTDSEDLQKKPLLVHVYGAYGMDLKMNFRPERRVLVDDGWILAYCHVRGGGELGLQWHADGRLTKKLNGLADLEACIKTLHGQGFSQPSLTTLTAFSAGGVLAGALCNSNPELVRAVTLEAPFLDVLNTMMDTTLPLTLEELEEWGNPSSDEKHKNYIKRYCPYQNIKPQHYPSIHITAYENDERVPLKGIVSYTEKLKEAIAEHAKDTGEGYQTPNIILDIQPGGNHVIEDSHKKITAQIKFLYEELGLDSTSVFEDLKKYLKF
GRIN3A LBD mod: NR3A (human) ligand-binding domain modulation; Tm shift relative to glycine control, % at 25 µM; AID 1259313; NR3A LBD differential scanning fluorimetry, Tm shift; 0% = protein alone, 100% = glycine-bound protein; hit rate 2.5% among 340,000;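 active = melting temperature shift of at least 10% of the positive control shift, at one fixed dose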
CSC inhib: cancer stem cell inhibition. inhibition, % at 7.5 µM. AID 2717. hit rate 1.1% among 300,000. cancer stem cell-like cells viability, luminescence; in the data active = inhibition above about 75%; inconclusive = no clear call, values can overlap the other calls; tested in HMLE shEcad cells
Active calls of the source: *; ? = inconclusive; · = no result given. Sampled rows, rich in hits. Any-hit rate of the full collection: about 6.7%.

SMILES | T cruzi repl | CHOP inhibitor | Beta cell apopt | PREPL inh | GRIN3A LBD mod | CSC inhib
O=[N+]([O-])c1ccc(-[n+]2ccc3ccccc3c2)c([N+](=O)[O-])c1 | 70.6* | · | 109.2* | 10.3 | 0.8 | 121.1*
CCOc1cc(/C=N/O)cc(Br)c1OCC | 2.8 | 27.8 | -7.9 | -6.8 | 1.1 | -1.8
Cc1ccc([N+](=O)[O-])cc1N=Nc1c(-c2ccc([N+](=O)[O-])cc2)[nH]n(C(N)=S)c1=O | 31.1 | 78.4* | · | · | 30.0* | ·
Cc1ccc(CNC(=O)CN2C(=O)COc3ccc(S(=O)(=O)N4CCCCC4)cc32)o1 | -12.5 | · | -4.2 | 0.2 | -1.1 | -19.6
CCn1nnc(-c2ccccc2NS(=O)(=O)c2ccc(C(=O)OC)cc2)n1 | 2.0 | -2.5 | · | 4.7 | 12.2* | ·
CN(CC(=O)Nc1ccccc1C(=O)NC1CC1)Cc1ccc(N(C)C)cc1 | · | · | 0.4 | 18.8 | 0.3 | ·
CCn1ncc(CN2CCCC(C(=O)c3cccc(OC(C)C)c3)C2)c1C (centres undefined) | 64.9* | 11.4 | -6.6 | 9.3 | 0.1 | 24.1
CCOC(=O)C1(CC)NC(c2ccc(OC)cc2OC)C2C(=O)N(C)C(=O)C21 (centres undefined) | -10.8 | 16.6 | 1.0 | 2.5 | -1.2 | -3.5
COc1cc(/C=C2\SC(=S)N(Nc3ccccc3)C2=O)cc(OC)c1OC | 5.8 | 38.0 | 47.0 | 6.2 | -9.4 | 3.4
C[C@H]1[C@H](C)CC[C@]2(C(=O)O)CC[C@]3(C)C(=CC[C@@H]4[C@@]5(C)CC[C@H](O)C(C)(C)[C@@H]5CC[C@]43C)[C@H]12 | 2.9 | 72.5* | 22.4 | -2.5 | -0.5 | 65.8
COc1ccc(C(=O)Oc2c(CN3CCOCC3)cc(Cl)c3cccnc23)cc1 | 41.7 | -6.7 | 53.9 | 15.1 | -1.9 | 14.4
Cc1ccccc1C(=O)NNC(=O)C(=O)N1CCCCC1 | -1.3 | -20.6 | -5.3 | 7.6 | 1.1 | -8.6
COc1ccc(NC(=O)/C=C/c2c(Cl)nc3ccccn23)cc1 | -0.5 | 0.2 | 0.7 | 29.8 | 17.4* | -7.2
C[C@H](CO)N1C[C@H](C)[C@@H](CN(C)C(=O)Nc2ccc(C(F)(F)F)cc2)Oc2c(NC(=O)Nc3ccccc3)cccc2C1=O | · | · | 0.4 | 19.7 | 14.7* | ·
O=C(COc1ccccc1F)c1ccc(O)cc1O | -0.8 | 15.4 | -8.5 | -7.3 | 1.0 | -3.4
COc1ccc(OC2CCN(S(=O)(=O)c3ccc(C(C)=O)cc3)CC2)cc1 | 36.7 | · | -8.5 | -14.0 | -1.1 | -6.7
CCCOc1ccc(C(F)(F)F)cc1NC(=O)c1cc(C)on1 | · | · | 5.4 | 7.4 | -1.6 | ·
CC(C)c1c(C(=O)N/N=C/c2cccs2)nnn1-c1nonc1N | 21.7 | · | 7.6 | 3.1 | 7.1 | -7.6
CC(C)C[C@H]1CNC(=S)N1CC1CCCN1C[C@H](CC(C)C)N1C[C@H](CC(C)C)N(CCc2ccccc2)C1=S (some centres undefined) | · | · | · | · | 3.9 | ·
Fc1ccccc1N1CC(c2ccccc2)C(c2cccs2)=N1 (centres undefined) | -2.7 | 71.1* | 3.2 | 8.9 | 0.8 | 15.5
CSc1ccc(CN2CCN(Cc3ccc([N+](=O)[O-])cc3)CC2)cc1 | 66.1* | 36.3 | -3.7 | 11.2 | 0.9 | 25.4
Clc1cccc(NCc2cn3cccnc3n2)c1 | -3.8 | 10.2 | -1.4 | -20.9 | 10.9* | -1.6
Nc1nnc(SCC(=O)Nc2cccc(S(=O)(=O)N3CCOCC3)c2)s1 | 0.1 | · | -3.8 | -2.3 | -2.0 | -7.3
CC(=O)Nc1ccc(N2CCN(c3ccc(F)cc3)CC2)cc1 | -15.1 | · | 0.5 | 0.6 | -1.7 | -13.1
COC(=O)C1CCN(C(=O)CN(C)Cc2ccc(C(C)(C)C)cc2)CC1 | 66.9* | · | · | 30.0 | -0.7 | 0.2
SMILES | T cruzi repl | CHOP inhibitor | Beta cell apopt | PREPL inh | GRIN3A LBD mod | CSC inhib
Cc1nn(C(=O)c2cccs2)c(N)c1-c1ccccc1 | -6.1 | 94.6* | -5.9 | -0.9 | -1.1 | 7.0
CCOc1ccccc1-c1nc2c(s1)CCc1onc(-c3ccc(OC)cc3)c1-2 | -7.8 | · | -5.8 | 12.4 | 16.8* | ·
COc1ccc(-c2n[nH]c(C)c2-c2ccc(Cl)cc2)c(O)c1OC | -5.9 | 89.7* | -9.6 | -2.1 | -17.8 | 34.1
O=C(NC1CCN(Cc2ccccc2)CC1)c1ccc2c(c1)[nH]c(=O)n2Cc1ccc(F)cc1 | 58.1* | 25.0 | 16.9 | -24.0 | -2.0 | 5.1
O=C(NCCCn1ccnc1)c1ccc(S(=O)(=O)N2CCCCCC2)cc1 | -7.6 | 1.1 | 1.3 | 7.3 | 1.3 | 33.9
CCCCCCCCCCCCCCCC(=O)NCCc1c[nH]c2ccccc12 | 2.4 | 6.8 | -6.1 | 2.2 | -0.5 | -1.1
CCO[C@@H]1OC(C(=O)NCc2ccccc2)=C[C@H](c2csc3ccccc23)[C@H]1CCCO | 17.7 | 6.2 | 0.1 | 3.5 | -30.4 | -2.3
COc1ccccc1NC(=O)c1ccc(CSc2ccccc2)o1 | -2.4 | · | -3.8 | 6.6 | 2.1 | 18.7
Nc1nc(N)c(C=Nc2ccc(Br)cc2)c(Nc2ccc(Br)cc2)n1 | -3.1 | 20.8 | -11.5 | 11.0 | 50.7* | 45.4
COc1ccc(OC)c(C(=O)/C=C/c2ccccc2C(F)(F)F)c1 | 33.7 | 9.6 | -6.1 | -8.3 | -0.8 | 99.4*
O=C(N/N=C/c1ccc(-c2ccccc2[N+](=O)[O-])o1)c1cccnc1 | 11.7 | 6.8 | -3.7 | 11.5 | 1.3 | -5.5
COc1ccc(S(=O)(=O)Cc2ccc(C(=O)NC3CCCCCC3)o2)cc1 | 9.8 | · | -1.7 | -15.6 | -2.8 | -2.6
Cc1cccc(NC(=S)NCC(c2cccnc2)N(C)C)c1 (centres undefined) | -4.1 | 1.5 | -6.0 | 7.4 | 2.3 | -11.3
CNc1ccc(Oc2nc([N+](=O)[O-])nn2C)cc1 | 68.6* | 4.2 | 3.4 | 11.2 | -1.6 | -5.2
S=C(NCc1ccc(Cl)cc1Cl)NC1CCCCC1 | 25.2 | 62.4 | · | 9.2 | 31.6* | 16.3
CCc1nnc(NC(=O)c2ccc(S(=O)(=O)N3CCc4ccccc4C3)cc2)s1 | 11.6 | 82.3* | -3.0 | 5.7 | -1.3 | 3.9
Cc1[nH]nc(-c2ccc(O)cc2O)c1-c1nc2ccccc2s1 | 17.5 | 3.2 | · | 6.7 | -11.8 | 4.9
O=C(O)CCN1C(=O)/C(=C\c2cccc(OCC(=O)Nc3ccc(Cl)cc3)c2)SC1=S | -0.3 | 4.7 | 4.5 | 16.8 | -7.4 | 21.4
Cc1ccccc1-n1nc(CSc2nc3ccccc3[nH]2)c(-c2ccccc2)c1N | 10.8 | 14.7 | -1.3 | 4.9 | -0.9 | 23.4
O=C(CCCCC(=O)NN=Cc1ccccc1O)NN=Cc1ccccc1O | · | · | · | · | 35.4* | ·

Screens: PubChem BioAssay, several laboratories
